A value given as a limit tells only on which side of the number the result lay.

In general, EC50 refers to the concentration at which the effect is half-maximal. Lower therefore signals higher potency in that assay. Usually EC90 stands for the point of the concentration-response curve where the effect stands at 90%. Read a low EC90 as greater potency. For orientation: CC50 means the concentration that lowers cell viability or growth by half.

For data set [1], the system named is Hepatitis C virus. Description: Effective concentrations at which 2-fold depression of HCV RNA was observed in AVA5 cells (Huh 7 cells with subgenomic HCV replicon BB7). It counts as functional, organism-based, Hepacivirus hominis. In outline:
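AVA5 cells (Huh7 carrying subgenomic HCV replicon BB7), grown 3 days with G418, then treated without G418 for 3 consecutive days while rapidly dividing, 3 cultures per concentration, fresh compound daily. HCV RNA measured by quantitative blot hybridization 24 h after last dose. EC50 is the concentration giving 2-fold HCV RNA depression vs untreated, by linear regression on all treated cultures.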
In general terms: In antiviral work, replicon cells carry a viral genome segment that copies itself.

Data set [2] relates to Hepatitis B virus. Nature of the data set: Effective concentrations at which 10-fold depression of intracellular intermediates of HBV DNA was observed in 2.2.15 Cells. It counts as functional. The following applies: HepG2 2.2.15. In short, it runs like this:
(§1)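 Confluent 2.2.15 cells in RPMI1640 with 2% FBS got nine daily doses, with medium and compound refreshed daily; six cultures per concentration on two plates. HBV DNA was quantified by blot hybridization 24 h after the last dose. EC50 and EC90 are the 2-fold and 10-fold depression versus untreated cultures, from linear regression over two to four experiments.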

Data set [3] concerns Hepatitis B virus. Description: Selectivity index of intracellular intermediates as the ratio of CC50 and EC90. It counts as functional. In short, it runs like this: (§2)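 The 2.2.15 HBV assay used nine daily doses. HBV DNA was measured by blot hybridization and toxicity by neutral red uptake, both 24 h after the last dose. The index is CC50/EC90, where EC90 is the 10-fold HBV DNA depression and CC50 the 2-fold dye-uptake depression versus untreated cultures.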

Data set [4] relates to Hepatitis B virus. Nature of the data set: Selectivity index of virion as the ratio of CC50 and EC90. It counts as functional. In short, it runs like this: as §2
Data set [5] concerns Hepatitis B virus. Description: (§3) Effective concentrations at which […] depression of extracellular virion DNA (HBV) was observed in 2.2.15 Cells. The class given is functional. The following applies: HepG2 2.2.15. In outline: as §1
For data set [6], the system named is Hepatitis B virus. The description is as §3. It counts as functional, organism-based. The settings on record: HepG2 2.2.15. In short, it runs like this: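 Confluent 2.2.15 cells in RPMI1640 with 2% FBS, given nine consecutive daily doses with daily medium change, six cultures per concentration on two plates. HBV DNA measured by quantitative blot hybridization 24 h after last dose. EC is the concentration giving 2-fold (EC50) or 10-fold (EC90) depression vs untreated, by linear regression, 2–4 experiments.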

The subject of data set [7] is Hepatitis B virus. Description: Cytotoxic concentration against […] replication in 2.2.15 cell culture. The class given is functional. The following applies: HepG2 2.2.15.
The test system of data set [8] is Hepatitis C virus. Description: Effective concentrations at which 10-fold depression of HCV RNA was observed in AVA5 cells (Huh 7 cells with subgenomic HCV replicon BB7I. The class given is functional, Hepacivirus hominis. In short, it runs like this:
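AVA5 cells (Huh7 carrying subgenomic HCV replicon BB7), grown 3 days with G418, then treated without G418 for 3 consecutive days while rapidly dividing, 3 cultures per concentration, fresh compound daily. HCV RNA measured by quantitative blot hybridization 24 h after last dose. EC90 is the concentration giving 10-fold HCV RNA depression vs untreated, by linear regression.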

In data set [9] the test system is Hepatitis C virus. Nature of the data set: Selectivity index as the ratio of CC50 and EC50. The class given is functional, Hepacivirus hominis. In outline:
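AVA5 cells (Huh7 carrying the BB7 subgenomic HCV replicon) were grown 3 days with G418, which was then withdrawn. Rapidly dividing cultures, three per concentration, were treated for 3 consecutive days with daily medium renewal. HCV RNA was measured by blot hybridization 24 h after the last dose, with neutral red uptake for toxicity. SI is CC50/EC50, each at 2-fold depression versus untreated cultures.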

A short description of data set [10]: Cytotoxic concentration against HCV replication in AVA5 cell culture. The settings on record: AVA5 cells. It counts as cell-based. In short, it runs like this:
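AVA5 replicon cells given compound daily for 3 days, without G418. Neutral red uptake (A510) read 24 h after last treatment. CC50 is the concentration giving 2-fold lower dye uptake vs untreated cultures, by linear regression on combined data from all treated cultures.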

Data set [11] can be described thus: Cytotoxic concentration against HBV replication in 2.2.15 cell culture. The following applies: hepatitis b virus, 2.2.15 cells. The class given is cell-based, HepG2 2.2.15. In outline:
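Confluent 2.2.15 cells in RPMI1640 with 2% FBS received nine consecutive daily doses, with medium and compound renewed daily. Toxicity was read 24 h after the last dose as neutral red uptake (A510), with three cultures per concentration on plates seeded in parallel from the same cell stock. CC50 is the 2-fold depression of dye uptake versus untreated cultures, from linear regression.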

With `Nc1ncnc2c1ncn2[C@@H]1C=C(CCO)[C@@H](O)[C@H]1O`, the EC50 in [1] is 7.3 µM; in [6] it was 0.53 µM. In addition, the EC90 in [2] is 27 µM; in [5] it was 7.7 µM; in data set [8] it was 31 µM. Also, the SI in data set [3] worked out at 45; in data set [4], 158; in data set [9] it was 30. Besides, the CC50 was determined as 1210 µM in data set [7] and 216 µM in data set [10].

Turning to `Nc1ccn([C@@H]2CS[C@H](CO)O2)c(=O)n1` (single isomer, unassigned) [LAMIVUDINE], the concentration for an effect of 90% (EC90) in data set [2] worked out at 0.69 µM; in data set [5] it was 0.17 µM. The molecule also returned a CC50 in data set [11] of 2680 µM. Moreover, the SI in data set [3] was 3877; in [4], 11630. This molecule also had an EC50 in data set [6] of 0.06 µM.

Take `NC(=O)c1ncn([C@@H]2O[C@H](CO)[C@@H](O)[C@H]2O)n1` [RIBAVIRIN]: in data set [1], the EC50 was > 100 µM. In [8], the EC90 is > 100 µM. Besides, the CC50 in data set [10] was 71 µM.

For the origin of these results see ChEMBL document CHEMBL1140348, “5'-Homoneplanocin A inhibits hepatitis B and hepatitis C” (J Med Chem, 2005).
